Experimental data taken from ChEMBL document CHEMBL1250489, “Schiff bases of indoline-2,3-dione (isatin) derivatives and nalidixic acid carbohydrazide, synthesis, antitubercular activity and pharmacophoric model building” (2010).
Values after ≈ are worked out from the molar mass of the structure shown. Active and inactive are the calls of the source. The calls are words filed in the database; no cut-off is given here.

The molecules below were run on Mycobacterium intracellulare (assay: Antitubercular activity against Mycobacterium intracellular ATCC 35743 after 48 hrs by agar dilution method). Settings: ATCC 35743, 48 h.
Assay type: functional
Summary of the method: (§1)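 Agar dilution MIC method. Compounds were dissolved in DMSO at 1 mg/ml and mixed into molten agar at 200 µg/ml. Active compounds were further diluted through 100, 50, 25, 12.5 and 6.25 down to 0.625 µg/ml. Plates had 3–4 mm agar depth. Inocula were overnight Mueller–Hinton broth cultures diluted 1:100 and radially streaked, then incubated 35 °C for 48 h. Isoniazid was the reference; drug-free and DMSO controls were included.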
With `CCN1C(=O)/C(=N\NC(=O)c2cn(CC)c3nc(C)ccc3c2=O)c2ccccc21` the MIC was 200 µg/mL (≈ 496 µM). With `NNC(=O)c1ccncc1` [ISONIAZID] the MIC was 12.5 µg/mL (≈ 91.1 µM). For `CCn1cc(C(=O)N/N=C2\C(=O)N(C)c3ccccc32)c(=O)c2ccc(C)nc21`, the MIC was 200 µg/mL (≈ 514 µM). Work on `CCn1cc(C(=O)N/N=C2\C(=O)N(Cc3ccccc3)c3ccc(Br)cc32)c(=O)c2ccc(C)nc21` yielded an MIC of 50 µg/mL (≈ 91.8 µM). `CCn1cc(C(=O)N/N=C2\C(=O)N(Cc3ccccc3)c3ccccc32)c(=O)c2ccc(C)nc21` showed an MIC of 0.625 µg/mL (≈ 1.34 µM). Molecule `CCN1C(=O)/C(=N\NC(=O)c2cn(CC)c3nc(C)ccc3c2=O)c2cc(Br)ccc21` has an MIC of 100 µg/mL (≈ 207 µM).

Each molecule was assayed on Mycobacterium xenopi (assay: Antitubercular activity against Mycobacterium xenopi ATCC 14470 after 48 hrs by agar dilution method). Settings: ATCC 14470, 48 h.
Assay type: functional
Summary of the method: as §1
`CCN1C(=O)/C(=N\NC(=O)c2cn(CC)c3nc(C)ccc3c2=O)c2ccccc21` gave an MIC of 200 µg/mL (≈ 496 µM). `NNC(=O)c1ccncc1` [ISONIAZID] showed an MIC of 12.5 µg/mL (≈ 91.1 µM). In the case of `CCn1cc(C(=O)N/N=C2\C(=O)N(Cc3ccccc3)c3ccc(Br)cc32)c(=O)c2ccc(C)nc21`, the MIC was 50 µg/mL (≈ 91.8 µM). `CCn1cc(C(=O)N/N=C2\C(=O)N(Cc3ccccc3)c3ccccc32)c(=O)c2ccc(C)nc21` showed an MIC of 0.625 µg/mL (≈ 1.34 µM). `CCN1C(=O)/C(=N\NC(=O)c2cn(CC)c3nc(C)ccc3c2=O)c2cc(Br)ccc21` was tested, and the MIC was 100 µg/mL (≈ 207 µM).

These molecules were tested on Mycobacteroides chelonae (assay: Antitubercular activity against Mycobacterium chelonae ATCC 35751 after 48 hrs by agar dilution method). Settings: ATCC 35751, 48 h.
Assay type: functional
Summary of the method: as §1
With `CCN1C(=O)/C(=N\NC(=O)c2cn(CC)c3nc(C)ccc3c2=O)c2ccccc21` the MIC was 200 µg/mL (≈ 496 µM). Work on `NNC(=O)c1ccncc1` [ISONIAZID] yielded an MIC of 12.5 µg/mL (≈ 91.1 µM). Molecule `CCn1cc(C(=O)N/N=C2\C(=O)N(Cc3ccccc3)c3ccc(Br)cc32)c(=O)c2ccc(C)nc21` has an MIC of 50 µg/mL (≈ 91.8 µM). For `CCn1cc(C(=O)N/N=C2\C(=O)N(Cc3ccccc3)c3ccccc32)c(=O)c2ccc(C)nc21`, the MIC was 0.625 µg/mL (≈ 1.34 µM).

What follows are molecules tested on Mycolicibacterium smegmatis (assay: Antitubercular activity against Mycobacterium smegmatis ATCC 35797 after 48 hrs by agar dilution method). Settings: ATCC 35797, 48 h.
Assay type: functional
Summary of the method: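 MIC by agar dilution, NCCLS-like protocol. A 1 mg/ml DMSO stock is diluted in 10% molten agar to 200 µg/ml, then 100, 50, 25, 12.5, 6.25 down to 0.625 µg/ml. Plates are 3–4 mm deep. Overnight Mueller–Hinton cultures are diluted 1:100 and streaked radially. Incubation is 35 °C for 48 h. The control is DMSO in medium.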
Work on `CCn1cc(C(=O)N/N=C2\C(=O)Nc3ccccc32)c(=O)c2ccc(C)nc21` yielded an MIC of 100 µg/mL (≈ 266 µM). Molecule `CCN1C(=O)/C(=N\NC(=O)c2cn(CC)c3nc(C)ccc3c2=O)c2ccccc21` has an MIC of 200 µg/mL (≈ 496 µM). Work on `NNC(=O)c1ccncc1` [ISONIAZID] yielded an MIC of 12.5 µg/mL (≈ 91.1 µM). In the case of `CCn1cc(C(=O)N/N=C2\C(=O)N(C)c3ccccc32)c(=O)c2ccc(C)nc21`, the MIC was 200 µg/mL (≈ 514 µM). Molecule `CCn1cc(C(=O)N/N=C2\C(=O)N(Cc3ccccc3)c3ccc(Br)cc32)c(=O)c2ccc(C)nc21` has an MIC of 50 µg/mL (≈ 91.8 µM). Molecule `CCn1cc(C(=O)N/N=C2\C(=O)Nc3ccc(Br)cc32)c(=O)c2ccc(C)nc21` has an MIC of 200 µg/mL (≈ 440 µM). Molecule `CCn1cc(C(=O)N/N=C2\C(=O)N(Cc3ccccc3)c3ccccc32)c(=O)c2ccc(C)nc21` has an MIC of 0.625 µg/mL (≈ 1.34 µM). For `CCN1C(=O)/C(=N\NC(=O)c2cn(CC)c3nc(C)ccc3c2=O)c2cc(Br)ccc21`, the MIC was 100 µg/mL (≈ 207 µM).

What follows are molecules tested on Mycobacterium intracellulare (assay: Antitubercular activity against Mycobacterium intracellular ATCC 35743 at 200 ug/ml after 48 hrs by agar dilution method). Settings: not given.
Assay type: functional, organism-based
Summary of the method: (§2)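 Agar dilution screen. Compounds are dissolved in DMSO at 1 mg/ml stock and mixed into 10% molten agar to 200 µg/ml. Plates are poured 3–4 mm deep. Overnight Mueller–Hinton broth cultures are diluted 1:100 and streaked radially. Plates are incubated at 35 °C for 48 h. Controls are strain with DMSO and medium only.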
In the case of `CCn1cc(C(=O)N/N=C2\C(=O)Nc3ccccc32)c(=O)c2ccc(C)nc21`, the MIC was “inactive”. With `CCn1cc(C(=O)N/N=C2\C(=O)Nc3ccc(Br)cc32)c(=O)c2ccc(C)nc21` the MIC was “inactive”.

Each molecule was assayed on Mycobacterium xenopi (assay: Antitubercular activity against Mycobacterium xenopi ATCC 14470 at 200 ug/ml after 48 hrs by agar dilution method). Settings: not given.
Assay type: functional, organism-based
Summary of the method: as §2
`CCn1cc(C(=O)N/N=C2\C(=O)Nc3ccccc32)c(=O)c2ccc(C)nc21` was tested, and the MIC was “inactive”. With `CCn1cc(C(=O)N/N=C2\C(=O)N(C)c3ccccc32)c(=O)c2ccc(C)nc21` the MIC was “inactive”. With `CCn1cc(C(=O)N/N=C2\C(=O)Nc3ccc(Br)cc32)c(=O)c2ccc(C)nc21` the MIC was “inactive”.

The molecules below were run on Mycobacteroides chelonae (assay: Antitubercular activity against Mycobacterium chelonae ATCC 35751 at 200 ug/ml after 48 hrs by agar dilution method). Settings: not given.
Assay type: functional, organism-based
Summary of the method: as §2
With `CCn1cc(C(=O)N/N=C2\C(=O)Nc3ccccc32)c(=O)c2ccc(C)nc21` the MIC was “inactive”. For `CCn1cc(C(=O)N/N=C2\C(=O)N(C)c3ccccc32)c(=O)c2ccc(C)nc21`, the MIC was “inactive”. `CCn1cc(C(=O)N/N=C2\C(=O)Nc3ccc(Br)cc32)c(=O)c2ccc(C)nc21` was tested, and the MIC was “inactive”. With `CCN1C(=O)/C(=N\NC(=O)c2cn(CC)c3nc(C)ccc3c2=O)c2cc(Br)ccc21` the MIC was “inactive”.

Each molecule was assayed on Mycolicibacterium smegmatis (assay: Antitubercular activity against Mycobacterium smegmatis ATCC 35797 at 200 ug/ml after 48 hrs by agar dilution method). Settings: not given.
Assay type: functional, organism-based
Summary of the method: as §1
`CCN(CC)CN1C(=O)/C(=N\NC(=O)c2cn(CC)c3nc(C)ccc3c2=O)c2cc(Br)ccc21` was tested, and the MIC was “inactive”. `CCn1cc(C(=O)N/N=C2\C(=O)N(CN3CCN(C)CC3)c3ccccc32)c(=O)c2ccc(C)nc21` was tested, and the MIC was “inactive”. With `CCN(CC)CN1C(=O)/C(=N\NC(=O)c2cn(CC)c3nc(C)ccc3c2=O)c2ccccc21` the MIC was “inactive”. `C=CCN1C(=O)/C(=N\NC(=O)c2cn(CC)c3nc(C)ccc3c2=O)c2ccccc21` was tested, and the MIC was “inactive”. With `CCn1cc(C(=O)N/N=C2\C(=O)N(C)c3ccc(Br)cc32)c(=O)c2ccc(C)nc21` the MIC was “inactive”. With `CCCN1C(=O)/C(=N\NC(=O)c2cn(CC)c3nc(C)ccc3c2=O)c2ccccc21` the MIC was “inactive”. In the case of `C=CCN1C(=O)/C(=N\NC(=O)c2cn(CC)c3nc(C)ccc3c2=O)c2cc(Br)ccc21`, the MIC was “inactive”. For `CCCN1C(=O)/C(=N\NC(=O)c2cn(CC)c3nc(C)ccc3c2=O)c2cc(Br)ccc21`, the MIC was “inactive”.

These molecules were tested on Mycobacterium intracellulare (assay: Ratio of compound MIC to isoniazid MIC for Mycobacterium intracellular ATCC 35743). Settings: not given.
Assay type: functional
Molecule `CCn1cc(C(=O)N/N=C2\C(=O)N(Cc3ccccc3)c3ccccc32)c(=O)c2ccc(C)nc21` has a Ratio of 20.

These molecules were tested on Mycobacterium xenopi (assay: Ratio of compound MIC to isoniazid MIC for Mycobacterium xenopi ATCC 14470). Settings: not given.
Assay type: functional
`CCn1cc(C(=O)N/N=C2\C(=O)N(Cc3ccccc3)c3ccccc32)c(=O)c2ccc(C)nc21` was tested, and the Ratio was 20.

What follows are molecules tested on Mycobacteroides chelonae (assay: Ratio of compound MIC to isoniazid MIC for Mycobacterium chelonae ATCC 35751). Settings: not given.
Assay type: functional
For `CCn1cc(C(=O)N/N=C2\C(=O)N(Cc3ccccc3)c3ccccc32)c(=O)c2ccc(C)nc21`, the Ratio was 20.

The molecules below were run on Mycolicibacterium smegmatis (assay: Ratio of compound MIC to isoniazid MIC for Mycobacterium smegmatis ATCC 35797). Settings: not given.
Assay type: functional
`CCn1cc(C(=O)N/N=C2\C(=O)N(Cc3ccccc3)c3ccccc32)c(=O)c2ccc(C)nc21` gave a Ratio of 20.
